Screening data deposited in PubChem BioAssay by Broad Institute.
Most compounds without a hit are left out; they make up all but 2.1% or so of the library.
PGC1a acetyl inh = inhibitors of PGC1a acetylation signal, primary screen, cell-based, U2OS, AlphaScreen, inhibitor mode; AlphaScreen anti-acetyl-lysine; with virally co-expressed GCN5 acetyltransferase; inhibition, % at 15.6 µM; actives 0.17% (n = 350,000); AID 651687, 2012;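 active = every replicate shows inhibition of at least 40%; inconclusive = mean inhibition at least 40% but some replicate below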;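 note: 0% = neutral control wells and 100% = positive control wells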
AF4-AF9 inh = inhibitors of AF4 peptide binding to AF9, primary screen, biochemical, AlphaScreen, biotin-AF4 peptide, FLAG-AF9, single point; actives 0.47% (n = 350,000); Protein AF-9 (Homo sapiens), P42568; AID 651704, 2012; inhibition, % at 10 µM;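 active = every replicate reaching a set inhibition limit, whatever the replicate mean, cut at about 25% in these data; inconclusive = mean inhibition reaches that limit but some replicates miss it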;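 note: 0% = plate neutral control median and 100% = total signal loss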
Target sequence (P42568 whole entry, looked up): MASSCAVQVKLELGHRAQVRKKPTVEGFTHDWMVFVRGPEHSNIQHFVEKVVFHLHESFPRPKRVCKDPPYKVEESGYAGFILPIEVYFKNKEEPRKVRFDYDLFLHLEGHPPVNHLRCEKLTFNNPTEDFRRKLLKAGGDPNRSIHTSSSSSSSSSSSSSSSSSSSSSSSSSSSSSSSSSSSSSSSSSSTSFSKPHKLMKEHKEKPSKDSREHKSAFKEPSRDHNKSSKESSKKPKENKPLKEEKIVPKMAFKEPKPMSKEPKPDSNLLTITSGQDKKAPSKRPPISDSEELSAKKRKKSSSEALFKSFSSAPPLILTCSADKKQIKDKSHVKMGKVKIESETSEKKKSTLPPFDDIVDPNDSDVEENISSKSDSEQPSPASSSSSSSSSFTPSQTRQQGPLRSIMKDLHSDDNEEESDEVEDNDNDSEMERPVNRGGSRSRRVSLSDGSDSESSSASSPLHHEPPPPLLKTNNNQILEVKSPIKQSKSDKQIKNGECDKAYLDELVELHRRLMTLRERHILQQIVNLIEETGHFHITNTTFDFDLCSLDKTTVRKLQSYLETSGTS
EWS-Fli inh = EWS/Fli-driven NR0B1 reporter inhibitors, primary screen, A673 cells, NR0B1 luciferase, luminescence, MLPCN library; viability-normalised; inhibition, % at 12.6 µM; actives 0.67% (n = 350,000); AID 651661, 2012;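 active = mean inhibition of at least 50% after viability correction, with every replicate also passing that limit; inconclusive = mean reaches 50% but only one of two replicates passes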;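 note: firefly luciferase signal divided by Alamar Blue viability fluorescence both relative to DMSO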
PAX8 inh HTS = inhibitors of PAX8-driven TPO luciferase reporter, primary screen, RMG-I cells, single concentration; SteadyGlo, 24 h; inhibition, % at 12.6 µM; actives 1.2% (n = 360,000);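 active = mean replicate inhibition at least 60% with every replicate also reaching 60%; inconclusive = only one of the two criteria is met; inactive = mean below 60% and not all replicates reaching 60%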;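 note: luciferase light reporting Pax8 driven TPO promoter activity; plate controls were median of neutral control wells for no effect and mitoxantrone controls for full effect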
INS-1E GSIS act = GLuc luminescence reporter in INS-1E cells, primary screen for activators of glucose-dependent secretion of insulin; actives 0.61% (n = 370,000); activation, % at 16.6 µM; INS-1E GLuc reporter insulin secretion, 2-3 h;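 active = lowest replicate activation of at least 40%, so every replicate reaches that level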;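 note: 0% = median of neutral control wells and 100% = median of IBMX positive control wells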
Xi reactivation = activators of inactive X chromosome reactivation, primary screen, imaging, XiGFP fibroblasts, GFP high-content imaging, set 2 | XiGFP mouse fibroblasts, % GFP-positive cells imaging, 3 d; cells co-treated with 5-aza-dC sensitizer; scaled so ellipticine positive control = 100% | actives 0.055% (n = 360,000) | activation, % at 7.58 µM;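 active = mean normalized replicate activation at least 10% and every replicate at or above 10%; inconclusive = only one of the two criteria met; inactive = mean below 10% and not all replicates reach 10%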;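 note: 0% = median of on-plate neutral control wells and 100% = ellipticine 6 µM median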
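Assay system: SV40-immortalized XiGFP fibroblast cells, line 68-5-11; buffer or medium: DMEM plus 5-aza-dC sensitizer; compound: one concentration, pinned; timing: compounds 3 days, fix/stain 15 min at room temperature; benchmarks: positive control ellipticine, 6 µM final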
The depositor's hits bear a star; ? = inconclusive; . = no result given; ! = not confirmed by another sample.

SMILES	PGC1a acetyl inh	AF4-AF9 inh	EWS-Fli inh	PAX8 inh HTS	INS-1E GSIS act	Xi reactivation
Cc1cc(C)nc(NS(=O)(=O)c2ccc(N/C=C\C(=O)c3ccc(Cl)cc3)cc2)n1	-3	.	.	.	.	.
CC(Sc1ncnc2ccccc12)C(=O)Nc1ccc2c(c1)OCCO2 (centres undefined)	.	.	.	63*	-32	0
COC(=O)c1ccccc1NCCO	.	-1	8	25	120*	0
CCCNC(=O)N(C)C[C@H]1Oc2ncc(Br)cc2C(=O)N([C@H](C)CO)C[C@@H]1C	6	-2	-3	24	8	0
C/C=C/c1ccc([C@@H]2[C@@H](CNC(=O)C3CCC3)N(C(=O)NCCC)[C@H]2CO)cc1	2	.	12	3	-10	0
CC1CCCN(C(=O)Cc2ccc(F)cc2)C1 (centres undefined)	75*	.	.	-2	.	.
O=C(Nc1ccccc1)N1CCCCN2[C@H](CO)[C@H](c3ccc(-c4ccccc4F)cc3)[C@H]2C1	0	12	19	-6	-33	0
Cc1nnc(N2CCCC(C(=O)NCc3ccc(OC(C)C)cc3)C2)c2nn(-c3ccccc3)c(C)c12 (centres undefined)	-16	3	.	73*	20	0
Cc1cccc(S(=O)(=O)N2C[C@H](O)COC[C@H]3O[C@@H](CC(=O)NCCCN4CCOCC4)CC[C@@H]32)c1	-1	0	-7	-6	16	0
O=C(c1cc(C(=O)N2CCOCC2)c2nc3ccccc3n2c1)c1cc(Cl)cc(Cl)c1O	.	27*	6	3	7	0
COc1ccc(-c2cc(C(=O)NCc3ccc(Cl)cc3)no2)cc1OC	-2	.	.	.	3	.
COc1ccc(-c2sc3ccccc3c2C#CC2(O)CCCCC2)cc1	-10	-14	13	0	-1	0
O=C(Nc1cccc(F)c1)N1CCCCN2[C@H](CO)[C@H](c3ccc(-c4ccccc4F)cc3)[C@H]2C1	-13	7	59*	?	-17	0
COc1cccc(NC(=O)N[C@H]2C=C[C@H](CC(=O)N3CCCCC3)O[C@H]2CO)c1	-2	-2	-3	-28	17	1
CO[C@@H]1CN(C)C(=O)c2cc(NC(=O)Cc3ccccc3)ccc2OC[C@H](C)NC[C@@H]1C	1	-1	-1	-2	6	0
C[C@H](CO)N1C[C@H](C)[C@H](CN(C)C(=O)NC2CCCC2)Oc2ncc(-c3ccccc3F)cc2C1=O	.	-6	-12	10	-2	-1
O=C(C1CC1)N1C[C@@H]2N[C@H](C1)C2c1ccc(-c2cccc(F)c2)cc1 (some centres undefined)	-10	.	6	83*!	5	0
C[C@@H]1CN([C@H](C)CO)C(=O)Cc2cc(NC(=O)Nc3ccccc3)ccc2O[C@@H]1CN(C)Cc1ccc(C(=O)Nc2ccccc2N)cc1	.	.	.	.	3	0
COc1ccc(-c2cc(-c3ccccc3)c(C#N)c(S(C)(=O)=O)n2)cc1	20	.	.	93*	.	.
COc1ccc(-c2[nH]ncc2-c2ccc3c(c2)OCCO3)c(O)c1	53*	.	.	.	18	.
CCOC(=O)C1=CCN(S(=O)(=O)c2ccc(C)cc2)C1c1ccccc1 (centres undefined)	-28	-4	-4	-4	-11	0
CN(C)CCNc1cccc2sc3ccc(O)cc3c(=O)c12	.	38*	4	0	.	1
O=S(=O)(c1cccs1)N1CN(C2CCCC2)c2nc3ccccc3nc21	.	-2	19	17	27	0
Cc1cccc(-c2ccc(C3[C@@H]4CN(C(=O)Nc5ccccc5)C[C@H]3N4)cc2)c1 (some centres undefined)	-15	.	27	-3	-20	0
C[C@@H]1CN([C@@H](C)CO)C(=O)c2cc(C3=CCCC3)cnc2O[C@H]1CN(C)C(=O)Cc1ccncc1	0	-1	-13	-10	7	0
SMILES	PGC1a acetyl inh	AF4-AF9 inh	EWS-Fli inh	PAX8 inh HTS	INS-1E GSIS act	Xi reactivation
COc1cccc(C#Cc2ccc([C@@H]3[C@@H](CO)N(C(=O)C4CCCCC4)[C@H]3C#N)cc2)c1	-22	1	14	70*	-4	0
CN(c1cc2c(c3c1ccn3C)C1CCC2C1)C1CCCCC1 (centres undefined)	78*	39*	7	4	0	0
O=[N+]([O-])c1cc(Br)c(Nc2ccccc2)c([N+](=O)[O-])c1	.	7	30	84*	-29	1
CCOc1ccc(C(=O)NCc2ccccn2)cc1	1	-23	-38	.	12	.
CCCCCCCCn1c2c(c(=N)c3ccccc31)CCC2	23	14	42	80*	59	1
COc1ccc(NC(=O)CCCN2C(=O)CN(C)C2=O)c(OC)c1	-4	33*	1	18	.	0
CN1/C(=C/C=C/c2n(C)c3cc([N+](=O)[O-])c([N+](=O)[O-])cc3[n+]2C)C(C)(C)c2ccccc21	.	55*	-75	100*	-65	0
C=CCN1CCc2c(cc(O)c(O)c2Cl)C(c2ccccc2)C1 (centres undefined)	16	52*	30	24	-6	0
COc1nc(-c2ccccc2)ccc1-c1noc(-c2ccco2)n1	-4	.	.	-149	.	.
CCOc1ccccc1NC(=O)c1nc(S(=O)(=O)Cc2ccccc2)ncc1Cl	-6	4	?	134*	-24	2
CN(C)CCCN(C(=O)c1ccc2c(c1)OCCO2)c1nc2cc3c(cc2s1)OCO3	.	5	-17	-30	-2	0
C/C(=N/Oc1nc(C)cc(C)n1)c1ccccc1	4	.	.	-59	.	.
C[C@@H]1CCCCO[C@@H](CN(C)S(=O)(=O)c2ccc(F)cc2)[C@H](C)CN([C@@H](C)CO)C(=O)c2cc(NC(=O)Nc3ccc(C(F)(F)F)cc3)ccc2O1	1	-4	-7	41	5	0
C[C@H]1CN([C@@H](C)CO)C(=O)c2cccc(NC(=O)Nc3cccc4ccccc34)c2O[C@H]1CN(C)S(C)(=O)=O	-3	1	2	27	-3	0
COc1ccc(S(=O)(=O)N(C)C[C@@H]2OCCCC[C@@H](C)Oc3ccc(NC(=O)Nc4c(C)noc4C)cc3C(=O)N([C@H](C)CO)C[C@H]2C)cc1	11	3	0	7	2	0
